For assay [1], the target named is T1, Hemoglobin HbA (Homo sapiens) (UniProt P69905+P68871). As to the kind of experiment: Inhibition of sickle hemoglobin polymerization in human whole blood assessed as formation of high oxygen affinity schiff-base adducts by HPLC method. The class given is protein-complex assay. The note with it: TDE = time-dependent effect. The procedure, abridged:
(§1)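 Normal donor whole blood (30% hematocrit) or purified Hb (1.56 mM) incubated with compound (0.5, 1.0, 2.0 mM) at 37°C with shaking at 140 rpm for up to 24 h. Samples taken at 0.5, 1, 2, 4, 8, 12 and 24 h and quenched with cyanoborohydride/borohydride to fix Schiff-base adducts. Adducts quantified by cation-exchange HPLC. Peak read from the %modification-vs-time curve; AUC(0–24) by linear trapezoidal rule.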

Assay [2] concerns Erythrocyte. As to the kind of experiment: Antisickling activity in human homozygous sickle red blood cells incubated for 2 hrs under hypoxic condition. In kind it is functional, cell-based. In short, it runs like this:
(§2)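 Sickle (SS) red cell suspensions at 20% hematocrit, with or without compound (0.5, 1.0, 2.0 mM; DMSO <2% final, also in controls), held in air at 37°C for 1 h, then under 4% O2/96% N2 at 37°C for 2 h. Aliquots fixed in 2% glutaraldehyde without air exposure; sickling scored on bright-field images at 40x. Mean ± SD, three biological replicates.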

The target of assay [3] is T1, Hemoglobin HbA (Homo sapiens). As to the kind of experiment: Induction of R-state stabilization of Hb in human homozygous sickle red blood cells assessed as change in oxygen pressure at which hemolysates are 50% saturated with oxygen at 0.5 mM incubated under air for 1 hr followed by 2 hrs incubation under hypoxic condition by oxygen equilibrium curve analysis relative to control. In short, it runs like this: (§3)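 SS cells (20% hematocrit) given 0.5–2.0 mM compound, 1 h in air at 37°C, then 2 h hypoxia (4% O2) at 37°C. Cells washed in PBS and lysed hypotonically. About 100 μL clarified lysate placed in 4 ml 0.1 M potassium phosphate, pH 7.0, and read on a Hemox analyzer. ΔP50 = (P50 untreated − P50 treated)/P50 untreated × 100, relative to DMSO controls. Three biological replicates.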

For assay [4] the target is unchanged. As to the kind of experiment: Induction of R-state stabilization of Hb in human homozygous sickle red blood cells assessed as change in oxygen pressure at which hemolysates are 50% saturated with oxygen at 2 mM incubated under air for 1 hr followed by 2 hrs incubation under hypoxic condition by oxygen equilibrium curve analysis relative to control. The procedure, abridged:
as §3

The target is the same in assay [5]. As to the kind of experiment: Inhibition of sickle hemoglobin polymerization in human whole blood assessed as formation of high oxygen affinity schiff-base adducts at 2 mM measured up to 24 hrs by HPLC method relative to control. In kind it is protein-complex assay. More on the design: scale not given: the % may be the effect or the level left. In short, it runs like this: as §1

The target is the same in assay [6]. As to the kind of experiment: Induction of R-state stabilization of Hb in human homozygous sickle red blood cells assessed as change in oxygen pressure at which hemolysates are 50% saturated with oxygen incubated under air for 1 hr followed by 2 hrs incubation under hypoxic condition by oxygen equilibrium curve analysis. The procedure, abridged: as §3
For assay [7] the target is unchanged. As to the kind of experiment: Induction of R-state stabilization of Hb in human homozygous sickle red blood cells assessed as change in oxygen pressure at which hemolysates are 50% saturated with oxygen at 1 mM incubated under air for 1 hr followed by 2 hrs incubation under hypoxic condition by oxygen equilibrium curve analysis relative to control. The procedure, abridged: as §3

Assay [8] deals with Erythrocyte. Nature of the assay: Antisickling activity in human homozygous sickle red blood cells at 1 mM incubated for 2 hrs under hypoxic condition relative to control. In kind it is functional. In short, it runs like this:
as §2

Assay [9] addresses T1, Hemoglobin HbA (Homo sapiens). As to the kind of experiment: Inhibition of sickle hemoglobin polymerization in human cell free hemoglobin matrix assessed as formation of high oxygen affinity schiff-base adducts incubated for 60 to 90 mins by HPLC method relative to control. In kind it is protein-complex assay. More on the design: scale not given: the % may be the effect or the level left.

Assay [10] has the same target. As to the kind of experiment: Inhibition of sickle hemoglobin polymerization in human homozygous sickle red blood cells assessed as formation of high oxygen affinity schiff-base adducts incubated under air for 1 hr followed by 2 hrs incubation under hypoxic condition by HPLC method. In short, it runs like this:
(§4)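 Lysates from SS cells (20% hematocrit) exposed to 0.5, 1.0 or 2.0 mM compound, 1 h air then 2 h 4% O2 at 37°C. Cells washed in PBS and lysed hypotonically. Hb S adduct percentage taken from weak cation-exchange HPLC elution patterns (Poly CAT A column). Mean ± SD of three biological replicates.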

The subject of assay [11] is Erythrocyte. Nature of the assay: Antisickling activity in human homozygous sickle red blood cells at 0.5 mM incubated for 2 hrs under hypoxic condition relative to control. The class given is functional. In short, it runs like this:
as §2

Assay [12] deals with T1, Hemoglobin HbA (Homo sapiens). Nature of the assay: Inhibition of sickle hemoglobin polymerization in human homozygous sickle red blood cells assessed as formation of high oxygen affinity schiff-base adducts at 2 mM incubated under air for 1 hr followed by 2 hrs incubation under hypoxic condition by HPLC method relative to control. Also noted: scale not given: the % may be the effect or the level left. The procedure, abridged: as §4

Assay [13] concerns Erythrocyte. As to the kind of experiment: Antisickling activity in human homozygous sickle red blood cells at 2 mM incubated for 2 hrs under hypoxic condition relative to control. The class given is functional. In short, it runs like this:
as §2

Assay [14] has as its target T1, Hemoglobin HbA (Homo sapiens). Nature of the assay: Inhibition of sickle hemoglobin polymerization in human homozygous sickle red blood cells assessed as formation of high oxygen affinity schiff-base adducts at 1 mM incubated under air for 1 hr followed by 2 hrs incubation under hypoxic condition by HPLC method relative to control. Also noted: scale not given: the % may be the effect or the level left. In short, it runs like this: as §4

Assay [15] shares this target. Nature of the assay: Inhibition of sickle hemoglobin polymerization in human whole blood assessed as formation of high oxygen affinity schiff-base adducts at 2 mM measured at 2 hrs by HPLC method relative to control. The class given is protein-complex assay. Also noted: scale not given: the % may be the effect or the level left. In short, it runs like this:
as §1

For assay [16] the target is unchanged. As to the kind of experiment: Inhibition of sickle hemoglobin polymerization in human whole blood assessed as formation of high oxygen affinity schiff-base adducts at 2 mM measured after 24 hrs by HPLC method relative to control. In kind it is protein-complex assay. Also noted: scale not given: the % may be the effect or the level left. The procedure, abridged:
as §1

For assay [17] the target is unchanged. As to the kind of experiment: Inhibition of sickle hemoglobin polymerization in human whole blood assessed as formation of high oxygen affinity schiff-base adducts at 2 mM after 2 hrs by HPLC method relative to control. More on the design: scale not given: the % may be the effect or the level left. In kind it is protein-complex assay. The procedure, abridged: as §1

For assay [18] the target is unchanged. As to the kind of experiment: Inhibition of sickle hemoglobin polymerization in human homozygous sickle red blood cells assessed as formation of high oxygen affinity schiff-base adducts at 0.5 mM incubated under air for 1 hr followed by 2 hrs incubation under hypoxic condition by HPLC method relative to control. More on the design: scale not given: the % may be the effect or the level left. In short, it runs like this:
as §4

Assay [19] has the same target. As to the kind of experiment: Inhibition of sickle hemoglobin polymerization in human whole blood assessed as formation of high oxygen affinity schiff-base adducts at 2 mM measured at 12 hrs by HPLC method relative to control. The class given is protein-complex assay. Also noted: scale not given: the % may be the effect or the level left. In short, it runs like this:
as §1

For assay [20] the target is unchanged. As to the kind of experiment: Inhibition of sickle hemoglobin polymerization in human cell free hemoglobin matrix assessed as formation of high oxygen affinity schiff-base adducts incubated for 90 mins by HPLC method relative to control. The class given is protein-complex assay. Also noted: scale not given: the % may be the effect or the level left.

T1 sequence (P68871 2-147 partner limits assumed): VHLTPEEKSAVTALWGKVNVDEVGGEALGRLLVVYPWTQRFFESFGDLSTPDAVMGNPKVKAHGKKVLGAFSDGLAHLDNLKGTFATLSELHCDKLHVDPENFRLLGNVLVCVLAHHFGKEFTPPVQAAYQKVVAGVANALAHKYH
T1 sequence (P69905 2-142 limits assumed): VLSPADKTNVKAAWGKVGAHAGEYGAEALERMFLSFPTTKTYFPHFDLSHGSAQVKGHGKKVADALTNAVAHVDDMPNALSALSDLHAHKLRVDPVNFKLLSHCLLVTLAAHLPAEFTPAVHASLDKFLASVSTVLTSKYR

The term inhibition denotes the share of the control response that was lost under treatment. As for `COc1ccc(OCc2cccnc2)c(C=O)c1`, the Activity result in assay [1] was “Tde”; in the assay with Erythrocyte [2] it was “Dose-dependent effect”; in assay [3] it was 24.8%; in [4], 75.8%; in [5] it was 25%; in [6] it was “Dose-dependent effect”. The Activity in assay [7] was 49.2%; in assay [9], 100%; in [10], “Dose-dependent effect”; in assay [12], 100%; in assay [14] it was 79%; in assay [15], 50%. Moreover, the results for the Activity in [16] and in [17] were 25% and 50%, respectively. Besides, the inhibition at 1000 µM in the assay on Erythrocyte [8] was found to be 59.5%. Besides, 500 µM produced 14.9% inhibition with Erythrocyte [11]. The inhibition at 2000 µM in the assay on Erythrocyte [13] stood at 90.5%.
As to `COc1cc(C=O)ccc1O` [VANILLIN], the Activity result in [1] was “Tde”; in the assay with Erythrocyte [2], “Dose-dependent effect”; in assay [3], 1.2%; in [4], 21%; in [6] it was “Dose-dependent effect”; in assay [7], 10.6%. The Activity entry in assay [10] was “Dose-dependent effect”; in assay [12], 12%; in [14], 5.6%; in [18] it was 3.3%. At 1000 µM the inhibition in the assay with Erythrocyte [8] was 7.3%. This compound displayed an inhibition at 500 µM in the assay with Erythrocyte [11] of 4.2%. In the assay with Erythrocyte [13], this compound yielded an inhibition at 2000 µM of 7.3%.
For `COc1ccc(OCc2ccccn2)c(C=O)c1`, the Activity entry in assay [1] was “Tde”; in the assay with Erythrocyte [2], “Dose-dependent effect”; in [3], 22%; in assay [4] it was 61.4%; in assay [6] it was “Dose-dependent effect”; in assay [7], 38.1%. Moreover, the Activity in [9] was 100%; in assay [10], “Dose-dependent effect”; in assay [12] it was 79.5%; in [14], 55.3%; in assay [16] it was 45%; in [18], 26.3%. The Activity in assay [19] came to 50%. This compound registered an inhibition at 1000 µM in the assay on Erythrocyte [8] of 64.8%. The same compound yielded an inhibition at 500 µM in the assay on Erythrocyte [11] of 24.3%. In addition, in the assay on Erythrocyte [13], the inhibition at 2000 µM is 90.3%.
For `COc1ccc(OCc2ccncc2)c(C=O)c1`, the Activity entry in [1] is “Tde”; in the assay on Erythrocyte [2], “Dose-dependent effect”; in assay [3], 7.9%; in assay [4], 55.6%; in assay [5], 15%; in assay [6] it was “Dose-dependent effect”. In addition, the Activity was 31.5% in assay [7]; 100% in assay [9]; “Dose-dependent effect” in assay [10]; 82.5% in assay [12]; 58.7% in [14]; 50% in [15]. The results for the Activity in assay [16], in assay [17] and in assay [18] were 15%, 45% and 32.8%, respectively. The compound further yielded an inhibition at 1000 µM in the assay on Erythrocyte [8] of 60.4%. In the assay on Erythrocyte [11], this compound displayed an inhibition at 500 µM of 21.7%. In the assay on Erythrocyte [13], at 2000 µM the inhibition was 85.9%.
Consider `COc1ccc(C=O)c(OCc2ccccn2)c1`, for which the Activity result in [1] is “Tde”; in the assay on Erythrocyte [2], “Dose-dependent effect”; in [3] it was 8.1%; in assay [4] it was 34.2%; in assay [5], 60%; in assay [6], “Dose-dependent effect”. The Activity in [7] is 20.9%; in assay [10] it was “Dose-dependent effect”; in assay [12], 51.6%; in [20], 50%; in assay [14], 24.8%; in assay [18], 12%. The same compound showed an inhibition at 1000 µM in the assay on Erythrocyte [8] of 13.5%. The same compound returned an inhibition at 500 µM in the assay with Erythrocyte [11] of 7.6%. This compound gave an inhibition at 2000 µM in the assay with Erythrocyte [13] of 51.3%.
